{"data": "Results of several laboratories", "target": "3-phosphoinositide-dependent protein kinase 1 (PDPK1, Homo sapiens, UniProt O15530)", "note": "Lines come from different studies, so protocols differ."}
{"SMILES": "C=CC(=O)Nc1cc(Nc2nccc(Nc3cc(Cl)c(F)cc3C(C)(C)O)n2)c(OC)cc1N1CC[C@@H](N(C)C)C1", "test": "enzyme activity, inhibitor", "setting": "1 µM", "inhibition": "-2%"}
{"SMILES": "CC/C(=N\\NC(=O)NCc1cccc(O)c1)c1ccc(O)c(C)c1O", "test": "enzyme activity, inhibitor", "setting": "0.1 µM", "inhibition": "-1.2%"}
{"SMILES": "CS(=O)(=O)Nc1cccc(-c2csc(NC(=O)CSc3nc4nccnc4c(=O)n3CCc3ccccc3)n2)c1", "test": "enzyme activity, inhibitor", "setting": "10 µM", "inhibition": "7%"}
{"SMILES": "COc1cc2ncnc(Nc3ccc(Oc4ccccc4)c(C)c3C)c2cc1OC", "test": "enzyme activity, inhibitor", "setting": "1 µM", "inhibition": "-2%"}
{"SMILES": "CN1CC(Oc2cnc(C#N)cc2-c2ccn3nc(NC(=O)C4CC4)cc3c2)C1", "test": "enzyme activity, inhibitor", "setting": "1 µM", "inhibition": "12%"}
{"SMILES": "Cc1ccc(Nc2nccc(N(C)c3ccc4c(C)n(C)nc4c3)n2)cc1S(N)(=O)=O", "test": "enzyme activity, inhibitor", "setting": "10 µM", "inhibition": "34%"}
{"SMILES": "CCN(CC)CCNC(=O)c1c(C)[nH]c(/C=C2\\C(=O)Nc3ccc(F)cc32)c1C", "test": "binding, competition with immobilised ligand", "setting": "10 µM", "inhibition": "71%"}
{"SMILES": "CNC(=O)c1cc(Oc2ccc(NC(=O)Nc3ccc(Cl)c(C(F)(F)F)c3)cc2)ccn1", "test": "enzyme activity, inhibitor", "setting": "10 µM", "inhibition": "8%"}
{"SMILES": "CC(C)COc1cccc(Cl)c1-c1cc2cnc(N)nc2nc1N1C[C@@H]2[C@@H](N)[C@@H]2C1", "test": "enzyme activity, inhibitor, FRET", "setting": "25 µM", "inhibition": "0%"}
{"SMILES": "c1ccc(CNc2nc(N3CCOc4ccccc43)nc3c2CCCC3)cc1", "test": "target engagement in cells, inhibitor, chemoproteomics", "setting": "20 mM", "inhibition": "-11.8%"}
{"SMILES": "CN(C)C1CCN(CC#Cc2nn(C3CCCC3)c3nc(NCc4ccccc4)ncc23)C1 (centres unmarked)", "test": "enzyme activity, inhibitor, FRET", "setting": "10 µM", "inhibition": "3%"}
